Laboratory results reported in ChEMBL document CHEMBL4364301 (Eur J Med Chem, 2019).

How the values were obtained:
Type in all cases: functional
LNCaP = assay: Antiproliferative activity against human LNCAP cells assessed as reduction in cell growth incubated for 96 hrs by propidium iodide based 2D monolayer assay
Summary of the method: (§1)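 After 24 h recovery, compound in medium or medium alone (control wells) was added at 10 half-log concentrations from 0.0032 to 100 µM, in triplicate, with at most 0.3% DMSO. After 96 h, wells were PBS-washed, stained with 7 µg/ml PI and 0.1% Triton X-100, and fluorescence read at 530/620 nm. IC50 came from a 4-parameter fit, geometric mean.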

VCaP = assay: Antiproliferative activity against human VCaP cells assessed as reduction in cell growth incubated for 96 hrs by propidium iodide based 2D monolayer assay
Summary of the method: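 VCaP cells in RPMI 1640 with 10% FCS at 37 °C, 5% CO2, seeded 4,000–20,000 cells/well and left 24 h before dosing. Compounds from DMSO stocks were diluted in half-log steps in medium, 10 concentrations 0.0032–100 μM, triplicate wells, max 0.3% DMSO. After 96 h, cells were washed, stained with 7 μg/ml propidium iodide plus 0.1% Triton X-100 for 1–2 h at room temperature, and fluorescence read at ex 530/em 620 nm.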

DU-145 = assay: Antiproliferative activity against human DU145 cells assessed as reduction in cell growth incubated for 96 hrs by propidium iodide based 2D monolayer assay; details: DU-145, 96 h; summary of the method: as §1
CWR22R = assay: Antiproliferative activity against human 22Rv1 cells assessed as reduction in cell growth incubated for 96 hrs by propidium iodide based 2D monolayer assay; details: 22Rv1, 96 h; summary of the method: as §1

Compound `CC(O)(COc1ccc(C#N)c(F)c1)C(=O)Nc1ccc(S(F)(F)(F)(F)F)cc1` (racemic) has an IC50 (LNCaP) of 100 µM, an IC50 (VCaP) of 100 µM and an IC50 (DU-145) of 30.4 µM. The IC50 (CWR22R) was 24.3 µM.
`CC(O)(CSc1cccc(S(F)(F)(F)(F)F)c1)C(=O)Nc1ccc([N+](=O)[O-])cc1C(F)(F)F` (racemic) showed an IC50 (LNCaP) of 12.7 µM, an IC50 (VCaP) of 28.8 µM and an IC50 (DU-145) of 18.9 µM. It also gave an IC50 (CWR22R) of 17.5 µM.
For `CC(O)(COc1ccccc1OC(F)(F)F)C(=O)Nc1cccc(S(F)(F)(F)(F)F)c1` (racemic), the IC50 (LNCaP) was 16.1 µM, the IC50 (VCaP) was 27.7 µM and the IC50 (DU-145) was 38.1 µM. The IC50 (CWR22R) was 30 µM.
`CC(O)(CS(=O)(=O)c1cccc(S(F)(F)(F)(F)F)c1)C(=O)Nc1ccc([N+](=O)[O-])c(C(F)(F)F)c1` (racemic) gave an IC50 (LNCaP) of 13.8 µM, an IC50 (VCaP) of 24.6 µM and an IC50 (DU-145) of 17.2 µM. It also gave an IC50 (CWR22R) of 14.8 µM.
`CC(O)(CSc1ccccc1C(F)(F)F)C(=O)Nc1cccc(S(F)(F)(F)(F)F)c1` (racemic) was tested, and the IC50 (LNCaP) was 12.3 µM, the IC50 (VCaP) was 21 µM and the IC50 (DU-145) was 15.8 µM. For the same compound, the IC50 (CWR22R) was 13.2 µM.
